In ChEMBL document CHEMBL1133684, “Novel cannabinol probes for CB1 and CB2 cannabinoid receptors” (J Med Chem, 2000):

How the values were obtained:
Cannabinoid receptor 1 [1] = molecular target: T1, Cannabinoid receptor 1 (Homo sapiens, UniProt P21554); assay: Binding affinity was determined for Cannabinoid receptor 1
[2] = molecular target: Cannabinoid receptor (Homo sapiens) (UniProt P34972+P21554); assay: Ratio of Ki of CB1 receptor to that of CB2 receptor; assay type: protein assay
Cannabinoid receptor 2 [3] = molecular target: T2, Cannabinoid receptor 2 (Homo sapiens, UniProt P34972); assay: Binding affinity was determined for Cannabinoid receptor 2
In short: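 Radioligand displacement on P2 membrane preparations, filtration method. Test compounds kept as 1 mg/mL stocks in absolute ethanol at -20 °C.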

Cannabinoid receptor 1 [4] = molecular target: T1, Cannabinoid receptor 1; assay: Compound was tested for inhibition of Adenylyl cyclase in cannabinoid receptor 1 (CB1).
Cannabinoid receptor 2 [5] = molecular target: T2, Cannabinoid receptor 2; assay: Binding affinity was determined for cannabinoid receptor 2
In short: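 Radioligand displacement on P2 membrane preparations, filtration method. Test compounds kept as 1 mg/mL stocks in absolute ethanol at -20 °C. Displacement curves came from incubating the drugs with 1 nM [³H][…].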

Cannabinoid receptor (Homo sapiens), sequence (P21554 whole entry, looked up): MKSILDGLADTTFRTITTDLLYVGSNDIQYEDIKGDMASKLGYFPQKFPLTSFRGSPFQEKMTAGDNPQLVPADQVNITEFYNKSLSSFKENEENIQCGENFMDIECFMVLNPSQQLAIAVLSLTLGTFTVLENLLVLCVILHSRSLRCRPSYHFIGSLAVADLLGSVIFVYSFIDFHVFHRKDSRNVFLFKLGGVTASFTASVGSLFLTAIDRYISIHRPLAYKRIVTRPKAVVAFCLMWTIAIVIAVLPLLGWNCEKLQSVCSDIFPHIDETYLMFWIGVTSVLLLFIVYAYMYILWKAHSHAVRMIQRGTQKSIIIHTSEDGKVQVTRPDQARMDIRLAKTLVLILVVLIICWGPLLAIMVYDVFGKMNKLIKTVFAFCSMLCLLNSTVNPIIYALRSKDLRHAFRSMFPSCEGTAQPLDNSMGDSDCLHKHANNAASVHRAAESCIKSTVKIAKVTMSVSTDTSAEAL
Cannabinoid receptor (Homo sapiens), sequence (P34972 whole entry, looked up): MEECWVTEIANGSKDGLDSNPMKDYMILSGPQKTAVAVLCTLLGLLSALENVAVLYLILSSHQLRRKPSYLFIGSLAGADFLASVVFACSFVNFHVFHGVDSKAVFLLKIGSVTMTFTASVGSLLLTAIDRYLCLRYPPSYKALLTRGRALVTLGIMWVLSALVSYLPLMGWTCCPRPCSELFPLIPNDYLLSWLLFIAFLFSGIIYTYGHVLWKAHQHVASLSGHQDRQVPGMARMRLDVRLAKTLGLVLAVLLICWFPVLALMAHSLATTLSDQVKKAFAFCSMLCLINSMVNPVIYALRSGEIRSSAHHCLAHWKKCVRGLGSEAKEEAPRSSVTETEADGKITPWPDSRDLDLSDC
T1 sequence (P21554 whole entry): as the sequence (P21554 whole entry, looked up) above
T2 sequence (P34972 whole entry): as the sequence (P34972 whole entry, looked up) above

Compound	Ki (Cannabinoid receptor 1 [1])	Ratio [2]	Ki (Cannabinoid receptor 2 [3])	Ki (Cannabinoid receptor 1 [4])	Ki (Cannabinoid receptor 2 [5])
CCCC(C)(C)c1cc(O)c2c(c1)OC(C)(C)c1ccc(C)cc1-2	42 nM	7	6 nM	–	–
CCCCCCC(C)(C)c1ccc(-c2cc(C)ccc2C(C)C)c(O)c1	33 nM	10	–	–	–
CCCC(C)(C)c1ccc2c(c1)OC(C)(C)c1ccc(CO)cc1-2	–	3	67 nM	–	–
CCCCCCC(C)(C)c1cc(OC)c2c(c1)OC(C)(C)c1ccc(C(=O)OC(C)C)cc1-2	> 10000 nM	–	> 10000 nM	–	–
CCCCCCC(C)(C)c1cc(OC)c2c(c1)OC(C)(C)c1ccc(C)cc1-2	681 nM	2.4	286 nM	–	–
CCCC(C)(C)c1ccc2c(c1)OC(C)(C)c1ccc(C(=O)OC)cc1-2	> 10000 nM	> 16.4	611 nM	–	–
CCCCCCC(C)(C)c1cc(OC)c2c(c1)OC(C)(C)c1ccc(C(=O)OC)cc1-2	> 10000 nM	> 18.9	529 nM	–	–
CCCCCCC(C)(C)c1ccc2c(c1)OC(C)(C)c1ccc(C)cc1-2	434 nM	2.6	167 nM	–	–
CCCCCCC(C)(C)c1cc(OC)c2c(c1)OC(C)(C)c1ccc(C(=O)OCc3ccc4ccccc4c3)cc1-2	> 10000 nM	–	> 10000 nM	–	–
CCCCCCC(C)(C)c1ccc2c(c1)OC(C)(C)c1ccc(C(=O)OC)cc1-2	558 nM	2	276 nM	–	–
CCCCCCOC(=O)c1ccc2c(c1)-c1c(OC)cc(C(C)(C)CCCCCC)cc1OC2(C)C	> 10000 nM	–	> 10000 nM	–	–
CCCCCCC(C)(C)c1cc(O)c2c(c1)OC(C)(C)c1ccc(C)cc1-2	1 nM	0.4	–	2 nM	2.24 nM
CCCCCCC(C)(C)c1cc(O)c2c(c1)OC(C)(C)c1ccc(CO)cc1-2	0.1 nM	0.5	–	–	–
CCCCCCC(C)(C)c1cc(OC)c2c(c1)OC(C)(C)c1ccc(C(=O)OCc3ccccc3)cc1-2	> 10000 nM	–	> 10000 nM	–	–
CCCCCCC(C)(C)c1cc(O)c2c(c1)OC(C)(C)c1ccc(C(=O)OC)cc1-2	14 nM	3.7	3.8 nM	–	–
CCCCCCC(C)(C)c1cc(OC)c2c(c1)OC(C)(C)c1ccc(C(=O)OCCC)cc1-2	1730 nM	8.1	214 nM	–	–
CCCC(C)(C)c1ccc(-c2cc(C)ccc2C(C)C)c(O)c1	875 nM	7.7	–	–	–
CCCCCCC(C)(C)c1ccc2c(c1)OC(C)(C)c1ccc(CO)cc1-2	2 nM	2	1 nM	–	–
